From ChEMBL document CHEMBL5104214, “Efficient selective targeting of Candida CYP51 by oxadiazole derivatives designed from plant cuminaldehyde” (RSC Med Chem, 2022) come the findings set out here.

SMILES strings stand for the structures. ≈ marks a conversion by molar mass, not a printed value.

Usually MIC50 stands for the lowest concentration that inhibits either 50% of growth or 50% of the strains tested, depending on the study. What is called IC50 is the concentration that gives 50% inhibition.

A short description of series [1]: Cytotoxicity against human F180 cells assessed as cell growth inhibition at 1 times MIC50 against Candida auris incubated for 48 hrs by SRB assay. The note with it: f180, 48 h. Format: toxicity, cell-based. The gist of the method:
(§1)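 SRB assay on normal human skin fibroblasts F-180 in DMEM with 15% FBS, 37 °C, 5% CO2. Seeded 20 000 cells/well and left overnight, then compounds at 10, 20 and 30 μg ml−1 for 48 h; DMSO vehicle ≤0.1%. TCA fixation, 0.4% SRB stain, dye solubilised in 10 mM Tris, OD 492 nm. Six repeats.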

In series [2] the test system is [Candida] auris. The series can be described thus: Antifungal activity against Candida auris clinical isolate assessed as inhibition of fungal growth incubated for 24 hrs by microdilution assay. The note with it: Candidozyma auris. Format: functional. In outline: (§2)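 Broth microdilution per CLSI. Inoculum 10^5 CFU mL−1, compounds at 1, 3, 5, 10, 25, 50, 100 and 200 μg ml−1, 37 °C for 24 h. Turbidity read at 570 nm. MIC50 is the concentration giving 50% growth inhibition, from curve fitting. Triplicate.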
(Dilution methods test growth across graded concentrations, often in twofold steps.)

The nature of series [3]: Cytotoxicity against human F180 cells assessed as cell growth inhibition at 6 times MIC50 against Candida albicans SC5314 incubated for 48 hrs by SRB assay. Format: toxicity, cell-based. The note with it: f180, 48 h. In outline: as §1
Background: In SRB staining, fixed cells bind dye roughly in proportion to their protein.

Series [4] concerns Candida albicans. The series can be described thus: Antifungal activity against Candida albicans SC5314 assessed as inhibition of fungal growth at 100 ug/ml incubated for 24 hrs by spotting assay relative to control. The series is classed as functional. More on the design: scale not given: the % may be the effect or the level left. Particulars: dose 100 µg/ml. The gist of the method: (§3)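 Spotting screen: SDA plates streaked with 0.1 ml culture at 10^4 CFU ml−1, 5 μl of compound applied, 24 h at 37 °C. C. albicans SC5314 or C. auris clinical isolate kept on SDA at 37 °C. Growth inhibition judged against untreated control.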

The subject of series [5] is Candida albicans. In words: Antifungal activity against Candida albicans SC5314 assessed as inhibition of fungal growth incubated for 24 hrs by microdilution assay. Format: functional. The gist of the method:
as §2

The test system of series [6] is [Candida] auris. The series can be described thus: Antifungal activity against Candida auris clinical isolate assessed as inhibition of fungal growth at 100 ug/ml incubated for 24 hrs by spotting assay relative to control. The note with it: dose 100 µg/ml. The series is classed as functional, Candidozyma auris. More on the design: scale not given: the % may be the effect or the level left. In outline:
as §3

A short description of series [7]: Cytotoxicity against human F180 cells assessed as cell growth inhibition at 15 times MIC50 against Candida auris incubated for 48 hrs by SRB assay. Format: toxicity, cell-based. Particulars: f180, 48 h. The gist of the method: as §1
Series [8] can be described thus: Cytotoxicity against human F180 cells assessed as cell growth inhibition at 10 times MIC50 against Candida albicans SC5314 incubated for 48 hrs by SRB assay. The series is classed as toxicity, cell-based. Particulars: f180, 48 h. The gist of the method:
as §1

In series [9] the test system is CYP3A4 vs Candida albicans CYP51. In words: Selectivity index, ratio of IC50 for inhibition of human CYP3A4 using luciferin-IPA as substrate to IC50 for inhibition of candida albicans CYP51 using 7-ethoxyresorufin as fluorescent substrate. Format: toxicity. Particulars: probe luciferin-IPA (CYP3A4), 7-ethoxyresorufin (CYP51).
A short description of series [10]: Cytotoxicity against human F180 cells assessed as cell growth inhibition at 60 times MIC50 against Candida albicans SC5314 incubated for 48 hrs by SRB assay. The note with it: f180, 48 h. Format: toxicity, cell-based. The gist of the method: as §1
In a further series the target is Cytochrome P450 3A4 (Homo sapiens, UniProt P08684). In words: Inhibition of human CYP3A4 using luciferin-IPA as substrate preincubated for 10 mins followed by NADPH addition and measured after 30 mins by luminescence based assay. The series is classed as ADME.
In series [11] the target is T1, Lanosterol 14-alpha demethylase (Candida albicans (strain SC5314 / ATCC MYA-2876) (Yeast), UniProt P10613). In words: Inhibition of candida albicans CYP51 using 7-ethoxyresorufin as fluorescent substrate incubated for 10 mins in the presence of NADPH by fluorescence based spectroscopic microtiter plate reader analysis. In outline: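 CaCYP51 bactosomes in pH 7.4 phosphate buffer with 5 mM MgCl2 and the substrate 7-ethoxyresorufin. Inhibitor at 0, 0.1, 1, 10 and 100 μg ml−1. Started with 4 mM NADPH, shaken 10 min at 37 °C under yellow light. Resorufin read every 30 s (ex 572/em 604 nm). IC50 from curve fitting; fluconazole positive control.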

Series [12] has as its system Candida albicans. In words: Potency index, ratio of fluconazole MIC50 to test compound MIC50 for antifungal activity against Candida albicans SC5314 assessed as inhibition of fungal growth incubated for 24 hrs by microdilution assay. The series is classed as functional. In outline:
(§4)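 MIC50 ratio. MIC50 of fluconazole and of compound by broth microdilution: 10^5 CFU mL−1 inoculum, 1–200 μg ml−1, 37 °C for 24 h, turbidity at 570 nm, triplicate. Ratio taken as fluconazole MIC50 over compound MIC50.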

The target of series [13] is T1, Lanosterol 14-alpha demethylase. The series can be described thus: Potency index, ratio of fluconazole IC50 to test compound IC50 for inhibition of Candida albicans CYP51 using 7-ethoxyresorufin as fluorescent substrate incubated for 10 mins in the presence of NADPH by fluorescence based spectroscopic microtiter plate reader analysis. In outline:
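Ratio of fluconazole IC50 to compound IC50 against CaCYP51. Bactosomes with 7-ethoxyresorufin in pH 7.4 phosphate, 5 mM MgCl2. Inhibitor at 0–100 μg ml−1. Reaction started with 4 mM NADPH, 10 min at 37 °C, resorufin fluorescence ex 572/em 604 nm.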

For series [14] the target is unchanged. The series can be described thus: Inhibition of Candida albicans CYP51 assessed as ergosterol level incubated for 18 hrs by GC/MS analysis relative to control. The gist of the method: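 C. albicans colony grown in SDB 18 h at 37 °C with compound at its MIC50; untreated cells as negative control. Washed, normalized cells saponified in 60% alcoholic KOH, 80 °C 1 h. Sterols hexane-extracted, silylated (MSTFA/TMCS), analysed by GC-MS with ergosterol standard for retention time. Content expressed as AUC treated/AUC untreated × 100.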

The subject of series [15] is [Candida] auris. The series can be described thus: Potency index, ratio of fluconazole MIC50 to test compound MIC50 for antifungal activity against Candida auris clinical isolate assessed as inhibition of fungal growth incubated for 24 hrs by microdilution assay. The series is classed as functional, Candidozyma auris. In outline:
as §4

Series [16] in a line: Cytotoxicity against human F180 cells assessed as cell growth inhibition at 37.5 times MIC50 against Candida auris incubated for 48 hrs by SRB assay. Particulars: f180, 48 h. Format: toxicity, cell-based. The gist of the method:
as §1

The nature of series [17]: Cytotoxicity against human F180 cells assessed as cell growth inhibition at 2.3 times MIC50 against Candida auris incubated for 48 hrs by SRB assay. Particulars: f180, 48 h. The series is classed as toxicity, cell-based. The gist of the method: as §1
Series [18] can be described thus: Cytotoxicity against human F180 cells assessed as cell growth inhibition at 3 times MIC50 against Candida albicans SC5314 incubated for 48 hrs by SRB assay. Format: toxicity, cell-based. Particulars: f180, 48 h. The gist of the method: as §1

T1 sequence (P10613 whole entry): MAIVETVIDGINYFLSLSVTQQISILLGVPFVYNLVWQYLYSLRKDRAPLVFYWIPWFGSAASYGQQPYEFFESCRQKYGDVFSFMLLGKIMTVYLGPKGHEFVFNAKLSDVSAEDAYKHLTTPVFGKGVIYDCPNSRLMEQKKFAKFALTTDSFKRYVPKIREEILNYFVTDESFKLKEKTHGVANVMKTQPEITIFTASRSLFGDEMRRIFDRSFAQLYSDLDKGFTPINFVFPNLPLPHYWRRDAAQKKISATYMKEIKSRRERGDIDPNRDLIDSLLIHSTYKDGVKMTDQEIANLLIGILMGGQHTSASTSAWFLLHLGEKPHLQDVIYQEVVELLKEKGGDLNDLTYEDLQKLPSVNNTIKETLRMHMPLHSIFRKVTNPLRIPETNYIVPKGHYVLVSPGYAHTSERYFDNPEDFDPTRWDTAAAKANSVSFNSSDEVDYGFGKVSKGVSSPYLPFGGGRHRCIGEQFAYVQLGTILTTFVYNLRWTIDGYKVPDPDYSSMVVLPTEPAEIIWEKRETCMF
Chain of Cytochrome P450 3A4 (P08684 whole entry): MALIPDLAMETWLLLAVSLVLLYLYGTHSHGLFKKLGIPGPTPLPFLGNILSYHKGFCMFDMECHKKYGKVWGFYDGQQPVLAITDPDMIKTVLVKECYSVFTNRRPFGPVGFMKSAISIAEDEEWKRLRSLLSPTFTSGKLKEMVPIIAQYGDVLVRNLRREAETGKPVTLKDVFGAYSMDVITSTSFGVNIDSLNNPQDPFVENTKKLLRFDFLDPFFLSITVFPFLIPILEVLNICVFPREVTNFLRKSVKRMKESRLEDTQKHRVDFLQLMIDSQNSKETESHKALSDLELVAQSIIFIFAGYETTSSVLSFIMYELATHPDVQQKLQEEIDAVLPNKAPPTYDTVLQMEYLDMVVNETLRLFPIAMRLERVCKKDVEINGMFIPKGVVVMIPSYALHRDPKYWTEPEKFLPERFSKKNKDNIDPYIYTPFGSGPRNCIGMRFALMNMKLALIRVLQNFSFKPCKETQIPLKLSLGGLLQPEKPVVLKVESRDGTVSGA

Consider `COc1cccc(Nc2nnc(-c3ccc(C(C)(C)C)cc3)o2)c1`, for which the Activity result in series [1] is “Non-Toxic”; in series [3], “Non-Toxic”; with Candida albicans [4], 57%; in series [Candida] auris [6] it was 86%. The MIC50 in [Candida] auris [2] was 30 µg/mL (≈ 92.8 µM); in the series on Candida albicans [5], 5 µg/mL (≈ 15.5 µM).

Regarding `CC(C)c1ccc(-c2nnc(Nc3ccc(F)cc3)o2)cc1`, the MIC50 in series [Candida] auris [2] was determined as 2.08 µg/mL (≈ 7 µM); with Candida albicans [5], 3 µg/mL (≈ 10.1 µM). Further, the Activity result in series [7] was “Non-Toxic”; with Candida albicans [4], 80%; in series [8] it was “Non-Toxic”; in series [Candida] auris [6], 40%.

`CC(C)(C)c1ccc(-c2nnc(Nc3ccc(Cl)cc3)o2)cc1`: the results for the MIC50 (in series [Candida] auris [2]; in the series on Candida albicans [5]) were 0.8 µg/mL (≈ 2.44 µM) and 0.5 µg/mL (≈ 1.53 µM), respectively. For the same compound, the selectivity ratio in series [9] was more than 10000. Also, the Activity result was “Non-Toxic” in [10], 99.3% with Candida albicans [4], “Non-Toxic” in series [16] and 99% in [Candida] auris [6]. For the same compound, the IC50 on Cytochrome P450 3A4 was more than 30500 µM; in [11], 2.75 µM. In addition, the Ratio was found to be 50 in the series with Candida albicans [12] and 750 in [Candida] auris [15]. For the same compound, the “Ratio IC50” value in [13] amounted to 10. For the same compound, the “inhibition (INH)” value in series [14] worked out at 70.3%.

In the case of `COc1cccc(Nc2nnc(-c3ccc(C(C)C)cc3)o2)c1`, the MIC50 in series [Candida] auris [2] worked out at 12 µg/mL (≈ 38.8 µM); in the series on Candida albicans [5], 10 µg/mL (≈ 32.3 µM). In addition, the Activity result is listed as “Non-Toxic” in [17], 83% in the series on Candida albicans [4], “Non-Toxic” in [18] and 85% in series [Candida] auris [6].

With `OC(Cn1cncn1)(Cn1cncn1)c1ccc(F)cc1F` [FLUCONAZOLE], the MIC50 amounted to 600 µg/mL (≈ 1960 µM) in [Candida] auris [2] and 25 µg/mL (≈ 81.6 µM) in the series on Candida albicans [5]. Also, in series [11], the IC50 is 29 µM. Further, the “inhibition (INH)” value in series [14] was determined as 35.6%.
